High-throughput results deposited in PubChem by Johns Hopkins Ion Channel Center.
Hits are enriched below; roughly 3.7% of the tested compounds scored in any of these assays.
KCNQ1 inh: inhibitors of human KCNQ1 channel, primary screen, cell-based, thallium flux, high-throughput | Potassium voltage-gated channel subfamily KQT member 1 (Homo sapiens), P51787 | CHO-K1 KCNQ1, FluxOR thallium flux fluorescence; hits give high values | B-score at 10 µM | 310,000 compounds, 1.3% hits | AID 2642, 2010;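 active means compounds whose thallium flux B-score, printed positive for inhibition, exceeds three library SD while starting fluorescence stays within three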;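 further: channel opened by potassium depolarization with thallium stimulus after 20 min compound exposure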
Kir21 block: inhibitors of mouse Kir2.1 inward-rectifier potassium channel. 310,000 compounds, 0.85% hits. B-score at 10 µM. Inward rectifier potassium channel 2 (Mus musculus), P35561. HEK293-Kir2.1, FluxOR thallium flux fluorescence; hits give low values;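 active means fluorescence ratio B-score at or below minus 3 SD of library scores, with starting-brightness B-score within 2 SD, cut at about -4.2 in these data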;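 further: channel flux triggered by added potassium and thallium sulfate stimulus; B-score of peak minus minimum fluorescence over baseline after thallium stimulus; more negative B-score means stronger Kir2.1 block with less thallium influx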
KCNK3 block: human KCNK3 channel inhibitors, primary screen, CHO cells, FluxOR thallium flux, B-score | AID 602410, 2012 | B-score at 10 µM | Potassium channel subfamily K member 3 (Homo sapiens), O14649 | FluxOR fluorescence; hits give low values | 340,000 compounds, 0.84% hits;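 active means B-score under library mean minus 4 SD, starting fluorescence ratio at most library mean plus 5 SD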;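 further: more negative B-score means stronger inhibition of thallium flux through KCNK3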
Target sequence (O14649 whole entry, looked up): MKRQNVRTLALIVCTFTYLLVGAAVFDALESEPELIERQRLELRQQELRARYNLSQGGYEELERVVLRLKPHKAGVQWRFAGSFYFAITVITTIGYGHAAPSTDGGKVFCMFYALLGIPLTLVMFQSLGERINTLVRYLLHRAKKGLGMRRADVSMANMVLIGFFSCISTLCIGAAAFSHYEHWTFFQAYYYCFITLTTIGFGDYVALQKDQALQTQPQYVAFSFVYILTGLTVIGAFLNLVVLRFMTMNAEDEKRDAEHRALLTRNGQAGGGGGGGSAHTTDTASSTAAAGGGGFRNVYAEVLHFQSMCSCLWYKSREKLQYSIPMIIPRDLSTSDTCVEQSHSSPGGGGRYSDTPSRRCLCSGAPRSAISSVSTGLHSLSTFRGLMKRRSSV
KCNK9 inh: KCNK9 potassium channel inhibitors, primary screen, HEK293 cells, thallium flux | Potassium channel subfamily K member 9 (Homo sapiens), Q9NPC2 | FluxOR thallium flux fluorescence; hits give low values | B-score at 10 µM | 310,000 compounds, 1.2% hits;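 active means ratio B-score over 3 SD below the library mean, with starting fluorescence within 5 SD of its mean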;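 further: negative B-score means less thallium flux so channel inhibition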
KCNQ1 pot: potentiators or activators of KCNQ1 channel, primary screen, cell-based, thallium flux, high-throughput. CHO-K1 KCNQ1, thallium flux FluxOR fluorescence; hits give high values. B-score at 10 µM. 310,000 compounds, 0.35% hits. AID 2648, 2010;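 active means fluorescence ratio B-score, a plate-corrected score, at least three library SD, with initial intensity B-score within 5 SD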
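System: CHO-K1 cells stably expressing KCNQ1 / Medium: assay buffer for compound exposure, DMSO matched across wells / Reagent: thallium- and potassium-containing depolarizing buffer / Compound: one concentration, matched DMSO / Incubation: 20 min compound pretreatment at room temperature / Measured by: kinetic FluxOR fluorescence, 10 s baseline plus 110 s post-stimulus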
hERG rescue: hERG rescue from dofetilide block, primary screen, cell-based, CHO-hERG, FluxOR thallium flux, dofetilide IC70; dofetilide IC70 present; activation (rescue from dofetilide block), less the hit threshold, % at 10 µM; 310,000 compounds, 0.51% hits; AID 1511, 2009;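 active means activation above the mean of controls blocked by dofetilide plus 5 SD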;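 further: thallium influx through hERG after potassium depolarization seen as dye fluorescence rise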
Of the large screens only hits and unclear results are named; the others gave an inactive call.

CCc1cc(CC)c(/C=N/NC(N)=O)c(CC)c1	Kir21 block -7.26
COc1ccc(CN2CCCC(C(=O)c3cccc(C(F)(F)F)c3)C2)cc1O (stereo not drawn)	Kir21 block -12.2
CNS(=O)(=O)c1cnccc1N1CCN(c2cccc(Cl)c2)CC1	none
COc1cccc(Oc2ccc(N/C=C/C(=O)C(C)(C)C)cc2)c1	none
CC(C)(C)n1nnnc1C(c1cccnc1)N1CCN(C2CCCCC2)CC1 (stereo not drawn)	none
CCOc1cc(/C=N/NC(=O)c2ccccc2OCc2ccc(F)cc2)ccc1O	none (no result: KCNQ1 inh, Kir21 block, KCNK9 inh, KCNQ1 pot, hERG rescue)
O=S(=O)(Nc1ccc(N2CCOCC2)cc1)c1c(F)cc(F)cc1Br	none
Cc1cccc(NC(=O)CCCCC(=O)Nc2cccc(C)c2)c1	none
CCS(=O)(=O)C1=NN2C(=N)/C(=C\c3ccc(OS(=O)(=O)c4ccccc4)cc3)C(=O)N=C2S1	none
Oc1ccc(C[C@H]2CNC(=S)N2CC2CCCN2C[C@H](Cc2ccc(O)cc2)N2C[C@H](Cc3ccc(O)cc3)N(CC3CCCCC3)C2=S)cc1 (stereo partly drawn)	none (no result: KCNQ1 inh, Kir21 block, KCNK9 inh, KCNQ1 pot, hERG rescue)
CCn1c(O)c(N=NC(=O)CNc2cccc(C)c2)c2ccccc21	none
CCOC(=O)/C(C#N)=C/C=C1\C=Cc2ccccc2N1CC	none
CCOc1cc2c(cc1O)C(=NO)CC1C2CCC2(C)C(O)CCC12 (stereo not drawn)	none (no result: KCNQ1 inh, Kir21 block, KCNK9 inh, KCNQ1 pot, hERG rescue)
CC(C)c1ccc(CNc2ccc([N+](=O)[O-])cn2)cc1	KCNQ1 inh 7
COC(=O)c1ccccc1NC(=O)Cn1cnc2c(cnn2-c2ccccc2)c1=O	hERG rescue 4.8
C[C@H](NC(=O)c1nc[nH]c1C(=O)NC(c1ccccc1)c1ccccc1)C(=O)OC(C)(C)C	KCNK9 inh -7
Cc1cc(C)n(/N=C/c2cc(Cl)cc(Cl)c2O)c(=O)c1	KCNQ1 pot 15
O=C(CCNc1ccc(Cl)c(C(F)(F)F)c1)c1ccco1	KCNK9 inh -7.3
Cc1ccc2nsnc2c1S(=O)(=O)Nc1cccc2nsnc12	KCNQ1 pot 11, hERG rescue 5.2
Cc1ccc(CN2C(=O)c3ccccc3NC2c2cc(Br)ccc2O)cc1 (stereo not drawn)	KCNQ1 inh 13
CCCCC(=O)Nc1nc(C)c(-c2csc(Nc3cc(OC)ccc3OC)n2)s1	KCNK9 inh -7.8
O=C(O)CSc1nnc(-c2ccc(Cl)cc2Cl)n1-c1ccc(Br)cc1	none
COc1ccc(S(=O)(=O)NC2(C(F)(F)F)N=C(c3ccccc3)NC2=O)cc1 (stereo not drawn)	KCNK9 inh -7.94
COC(=O)c1ccc(CSc2ncnc3sc(C)c(C)c23)o1	KCNQ1 pot 8, hERG rescue 8.8
O=C(Oc1ccc(=O)n(-c2ccccc2)n1)c1ccccc1	Kir21 block -7.4
Cc1cc(N2C(=O)C(O)=C(C(=O)c3cc4ccccc4o3)C2c2cccc(Cl)c2)no1 (stereo not drawn)	none
CC(=O)Nc1ccc(NC(=O)Nc2cccc(Cl)c2)cc1	none
CCCCCc1cc(=O)oc2c(C(CCN3CCCCC3)c3ccc(OC)cc3)c(OC)cc(OC)c12 (stereo not drawn)	KCNQ1 inh 7
O=C(CNC(=O)N1CC(=O)Nc2ccccc21)Nc1nccs1	none
S=c1[nH]c2ccc(Cl)cc2s1	KCNQ1 pot 69, hERG rescue 52.5
CCn1c(N)cc(=O)[nH]c1=S	none (no result: KCNQ1 inh, Kir21 block, KCNK9 inh, KCNQ1 pot, hERG rescue)
Cc1cccc(N2CCN(C(=O)CNC(=O)c3cccc([N+](=O)[O-])c3)CC2)c1C	hERG rescue 12
O=S(=O)(O)c1ccc(N=Nc2ccccc2)cc1	none
Cc1c(C(=O)N(Cc2ccco2)Cc2cccs2)oc2ccccc12	none (no result: KCNQ1 inh, Kir21 block, KCNK9 inh, KCNQ1 pot, hERG rescue)
CC(=O)C1CCC2C3CC=C4CC(SC(=N)N)CCC4(C)C3CCC12C (stereo not drawn)	KCNK3 block -9.18 (no result: KCNQ1 inh, Kir21 block, KCNK9 inh, KCNQ1 pot, hERG rescue)
Cc1cccc(N2C(=O)CC(N3CCC(c4nc5ccccc5[nH]4)CC3)C2=O)c1 (stereo not drawn)	none
COC(=O)c1cc(-c2ccc(S(=O)(=O)N3CCCCC3)cc2)c(C(F)(F)F)s1	none
COc1ccc(NS(=O)(=O)c2ccc(OC)c3ccccc23)cn1	Kir21 block -5.33
Cc1cc(-c2nnc(SCC(=O)Nc3ccc(C(F)(F)F)cc3)n2C)no1	hERG rescue 6.2
CCOC(=O)C1=C(COC(=O)/C=C/c2ccco2)NC(=O)NC1C (stereo not drawn)	none
Cc1ccc(C(C)C)cc1S(=O)(=O)NCc1ccccn1	Kir21 block -5.83
O=C(CSc1ccc(Cl)cc1)N1N=CCC1c1ccccc1 (stereo not drawn)	Kir21 block -6.08
COc1ccc(-c2oc3cccnc3c2C#CC2(O)CCCCC2)cc1	KCNQ1 inh 6
O=C1C(=O)N(CCN2CCOCC2)C(c2cccnc2)/C1=C(/O)c1ccc(Cl)cc1 (stereo not drawn)	hERG rescue 5.5
Cc1ccccc1-c1cc(C(=O)Nc2sc(C(=O)OC(C)C)c(C)c2C#N)c2ccccc2n1	KCNQ1 inh 10
Cn1c(SCC(=O)NC2CCCC2)nnc1C(F)(F)F	none (no result: KCNQ1 inh, Kir21 block, KCNK9 inh, KCNQ1 pot, hERG rescue)
CCn1c(NCc2c[nH]c3ccccc23)nc2ccccc21	none
O=C1CSC(c2ccc(Cl)cc2)N1C1CCCCC1 (stereo not drawn)	Kir21 block -6.06
CCOC(=O)/C=C1/N(C)c2ccccc2C1(C)C	none
COc1ccc(/C=C/C(=O)Nc2ccccc2C(=O)O)cc1	hERG rescue 31.6
COc1ccc(S(=O)(=O)Nc2ccc(C)cn2)cc1	none
COc1ccc(OC)c(C(=O)c2coc3cc(Br)c(O)c(Br)c23)c1	KCNK9 inh -7.6
CSc1ncccc1C(=O)OCC(=O)N1CC(=O)Nc2ccccc21	none (no result: KCNQ1 inh, Kir21 block, KCNK9 inh, KCNQ1 pot, hERG rescue)
O=c1cc(N=Nc2ccc(Cl)cc2)[nH]c(=O)[nH]1	none
COc1cccc(NC(=S)N(CCCN2CCOCC2)C(C)c2cc3cccc(OC)c3o2)c1 (stereo not drawn)	none
COc1ccc(C(C)=O)cc1COC(=O)CNC(=O)c1ccc(F)cc1	none
CCOc1cnn(-c2cc(Oc3ccc(C)cc3)ncn2)c(=O)c1Cl	none
CN(C)/C=C(\C(=O)c1ccc(F)cc1F)c1nnnn1-c1ccccc1	none
Cc1ccc(C(=O)NC(=S)N(C)C2CCCCC2)cc1Br	KCNQ1 pot 16
CC(=O)Cc1nsc(NC(=O)c2cccs2)n1	hERG rescue 12
